Key:
[1] = Cytotoxic activity against HFF cells.; assay type: cell-based; settings: Homo sapiens
Summary of the method: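 Cytotoxicity was scored visually in uninfected HFF or BSC-1 monolayers within the plaque-reduction assays. Drug-induced cytopathology was read at 35- and 60-fold magnification on a 0 to 4+ scale on the day plaques were stained and counted.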

Neoplastic cell line [2] = assay: Cytotoxic activity against KB cells.; assay type: cell-based; settings: Homo sapiens
Summary of the method: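 KB cells (human oral epidermoid carcinoma) grown in MEM(H) with 5% FBS. Compound effect on incorporation of radiolabelled precursors into DNA, RNA and protein was measured. IC50s came from linear regression of percent inhibition against log concentration, and the three IC50s were averaged.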

Human betaherpesvirus 5 = assay: Inhibition of human cytomegalovirus (HCMV) in plaque reduction assay; assay type: functional, organism-based
Summary of the method: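 HCMV Towne strain (plaque-purified P0) plaque reduction in HFF monolayers in MEM(E) with 10% FBS. Inoculum held about 50 PFU, with compound dissolved in the overlay medium. IC50 came from linear regression of percent inhibition against log concentration, with ganciclovir or acyclovir positive controls in every set; two to five experiments.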

L1210 [3] = assay: In vitro inhibition of L1210 cell growth.; assay type: functional, Mus musculus; set-up: concentration or dose not given beside the values
Summary of the method: (§1)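 Murine L1210 leukemia cells in static suspension culture in Fischer's medium with compound for 4 days. Growth rate is the ratio of control to treated population doubling time; where the rate changed, the final rate was used. IC50 is the concentration giving 50% of control growth rate; single-concentration value at 100 μM.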

L1210 [4] = assay: In vitro inhibition of L1210 cell growth to half of the control rate; assay type: functional, cell-based; settings: Mus musculus; summary of the method: as §1
Human alphaherpesvirus 1 [5] = assay: Inhibition of herpes simplex virus (HSV-1) in plaque reduction assay; assay type: functional, organism-based
Summary of the method: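 HSV-1 S-148 strain plaque reduction in BSC-1 monkey kidney monolayers, with about 100 PFU inoculum and compound dissolved in the overlay medium. IC50 came from linear regression of percent inhibition against log concentration, with a positive control in each set.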

Mus musculus [6] = assay: Compound was evaluated for 15 mice treated ip twice daily for 5 days at a dose of 1.9 mg/kg at 24 hr followed (MCMV) virus inoculation; assay type: functional; settings: route intraperitoneal
Summary of the method: (§2)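 Three-week-old female Swiss Webster mice inoculated ip with 2×10^5 PFU MCMV Smith strain. Groups of 15 dosed ip twice daily for 5 days, starting 6, 24 or 48 h post-inoculation. Held 21 days with daily mortality checks. Final mortality and mean day of death (dying animals) computed. Mortality versus placebo by Fisher Exact Test, MDD by Mann–Whitney U-rank test.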

Mus musculus [7] = assay: Compound was evaluated for percent mortality of mice inoculated with murine cytomegalovirus at a concentration of 5.6 mg/kg at 24 h; assay type: ADME, organism-based; set-up: dose 5.6 mg/kg; settings: in vivo
Summary of the method: (§3)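 Three-week-old female Swiss Webster mice infected ip with 2×10^5 PFU MCMV Smith strain; groups of 15 given drug ip twice daily for 5 days, starting 6, 24 or 48 h after inoculation. Toxicity controls received drug without virus. Mortality followed daily for 21 days; final mortality compared with placebo by Fisher Exact Test.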

Mus musculus [8] = assay: Compound was evaluated for 15 mice treated ip twice daily for 5 days at a dose of 16.7 mg/kg at 6 hr followed (MCMV) virus inoculation; assay type: functional; settings: route intraperitoneal; summary of the method: as §2
Mus musculus [9] = assay: Compound was evaluated for percent mortality of mice inoculated with murine cytomegalovirus at a concentration of 16.7 mg/kg at 48 h; assay type: organism-based; set-up: dose 16.7 mg/kg; settings: in vivo; summary of the method: as §2
Neoplastic cell line [10] = assay: Compound was evaluated for cytotoxic activity against KB cells; assay type: cell-based; settings: Homo sapiens
Summary of the method: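 KB cells grown in MEM(H) + 5% FBS. Compound effects measured on radiolabelled precursor incorporation into DNA, RNA and protein. IC50s from linear regression of percent inhibition vs log concentration. The three IC50s were averaged, with 2–5 experiments averaged. Runs rejected if the acyclovir/ganciclovir control deviated >1.5 SD from its mean.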

Mus musculus [11] = assay: Compound was evaluated for mean day of death at 1.9 mg/kg at 24 h; assay type: functional; summary of the method: as §2
Mus musculus [12] = assay: Compound was evaluated for 15 mice treated ip twice daily for 5 days at a dose of 0.6 mg/kg at 6 hr followed (MCMV) virus inoculation; assay type: functional; settings: route intraperitoneal; summary of the method: as §2
Mus musculus [13] = assay: Compound was evaluated for mean day of death at 5.6 mg/kg at 48 h; assay type: functional; summary of the method: as §2
Mus musculus [14] = assay: Compound was evaluated for percent mortality of mice inoculated with murine cytomegalovirus at a concentration of 1.9 mg/kg at 6 h; assay type: organism-based; set-up: dose 1.9 mg/kg; settings: in vivo; summary of the method: as §2
Mus musculus [15] = assay: Compound was evaluated for 15 mice treated ip twice daily for 5 days at a dose of 5.6 mg/kg at 6 hr followed (MCMV) virus inoculation; assay type: functional; settings: route intraperitoneal; summary of the method: as §2
Mus musculus [16] = assay: Compound was evaluated for percent mortality of mice inoculated with murine cytomegalovirus at a concentration of 0.6 mg/kg at 24 h; assay type: organism-based; set-up: dose 0.6 mg/kg; settings: in vivo; summary of the method: as §2
Mus musculus [17] = assay: Compound was evaluated for mean day of death at 16.7 mg/kg at 24 h; assay type: functional; summary of the method: as §2
Mus musculus [18] = assay: Compound was evaluated for mean day of death at 0.6 mg/kg at 48 h; assay type: functional; summary of the method: as §2
Mus musculus [19] = assay: Compound was evaluated for mean day of death at 1.9 mg/kg at 6 h; assay type: functional; summary of the method: as §2
Mus musculus [20] = assay: Compound was evaluated for mean day of death at 5.6 mg/kg at 24 h; assay type: functional; summary of the method: as §2
Mus musculus [21] = assay: Compound was evaluated for 15 mice treated ip twice daily for 5 days at a dose of 5.6 mg/kg at 48 hr followed (MCMV) virus inoculation; assay type: functional; settings: route intraperitoneal; summary of the method: as §2
Mus musculus [22] = assay: Compound was evaluated for 15 mice treated ip twice daily for 5 days at a dose of 16.7 mg/kg at 48 hr followed (MCMV) virus inoculation; assay type: functional; settings: route intraperitoneal; summary of the method: as §2
Human alphaherpesvirus 1 [23] = assay: Inhibition of herpes simplex virus (HSV-1) in yield reduction assay; assay type: functional, organism-based
Mus musculus [24] = assay: Compound was evaluated for mean day of death at 16.7 mg/kg at 48 h; assay type: functional; summary of the method: as §2
Mus musculus [25] = assay: Compound was evaluated for 15 mice treated ip twice daily for 5 days at a dose of 1.9 mg/kg at 48 hr followed (MCMV) virus inoculation; assay type: functional; settings: route intraperitoneal; summary of the method: as §2
Mus musculus [26] = assay: Compound was evaluated for percent mortality of mice inoculated with murine cytomegalovirus at a concentration of 1.9 mg/kg at 24 h; assay type: organism-based; set-up: dose 1.9 mg/kg; settings: in vivo; summary of the method: as §2
Mus musculus [27] = assay: Compound was evaluated for percent mortality of mice inoculated with murine cytomegalovirus at a concentration of 16.7 mg/kg at 24 h; assay type: organism-based; set-up: dose 16.7 mg/kg; settings: in vivo; summary of the method: as §2
Mus musculus [28] = assay: Compound was evaluated for mean day of death at 16.7 mg/kg at 6 h; assay type: functional; summary of the method: as §2
Mus musculus [29] = assay: Compound was evaluated for 15 mice treated ip twice daily for 5 days at a dose of 0.6 mg/kg at 48 h followed (MCMV) virus inoculation; assay type: functional; settings: route intraperitoneal; summary of the method: as §2
Mus musculus [30] = assay: Compound was evaluated for percent mortality of mice inoculated with murine cytomegalovirus at a concentration of 1.9 mg/kg at 48 h; assay type: organism-based; set-up: dose 1.9 mg/kg; settings: in vivo; summary of the method: as §2
Mus musculus [31] = assay: Compound was evaluated for percent mortality of mice inoculated with murine cytomegalovirus at a concentration of 0.6 mg/kg at 48 h; assay type: organism-based; set-up: dose 0.6 mg/kg; settings: in vivo; summary of the method: as §2
Mus musculus [32] = assay: Compound was evaluated for mean day of death at 1.9 mg/kg at 48 h; assay type: functional; summary of the method: as §2
Mus musculus [33] = assay: Compound was evaluated for 15 mice treated ip twice daily for 5 days at a dose of 1.9 mg/kg at 6 hr followed (MCMV) virus inoculation; assay type: functional; settings: route intraperitoneal; summary of the method: as §2
Mus musculus [34] = assay: Compound was evaluated for percent mortality of mice inoculated with murine cytomegalovirus at a concentration of 5.6 mg/kg at 48 h; assay type: ADME, organism-based; set-up: dose 5.6 mg/kg; settings: in vivo; summary of the method: as §3
Mus musculus [35] = assay: Compound was evaluated for mean day of death at 0.6 mg/kg at 24 h; assay type: functional; summary of the method: as §2
Mus musculus [36] = assay: Compound was evaluated for 15 mice treated ip twice daily for 5 days at a dose of 0.6 mg/kg at 24 h followed (MCMV) virus inoculation; assay type: functional; settings: route intraperitoneal; summary of the method: as §2
Mus musculus [37] = assay: Compound was evaluated for mean day of death at 0.6 mg/kg at 6 h; assay type: functional; summary of the method: as §2
Mus musculus [38] = assay: Compound was evaluated for mean day of death at 5.6 mg/kg at 6 h; assay type: functional; summary of the method: as §2
Mus musculus [39] = assay: Compound was evaluated for percent mortality of mice inoculated with murine cytomegalovirus at a concentration of 5.6 mg/kg at 6 h; assay type: ADME, organism-based; set-up: dose 5.6 mg/kg; settings: in vivo; summary of the method: as §3
Mus musculus [40] = assay: Compound was evaluated for percent mortality of mice inoculated with murine cytomegalovirus at a concentration of 16.7 mg/kg at 6 h; assay type: organism-based; set-up: dose 16.7 mg/kg; settings: in vivo; summary of the method: as §2
[41] = Compound was evaluated for cytotoxic activity against BSC cells; assay type: cell-based; settings: Cercopithecidae
Summary of the method: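 Visual cytotoxicity in uninfected areas of plaque-reduction cultures. HFF cells grown in MEM(E) + 10% FBS for HCMV (Towne) assays; BSC-1 cells for HSV-1 (S-148) assays. Drug in overlay medium. Cytopathology scored 0 to 4+ at 35- and 60-fold magnification on the staining day.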

Mus musculus [42] = assay: Compound was evaluated for percent mortality of mice inoculated with murine cytomegalovirus at a concentration of 0.6 mg/kg at 6 h; assay type: organism-based; set-up: dose 0.6 mg/kg; settings: in vivo; summary of the method: as §2
Mus musculus [43] = assay: Compound was evaluated for 15 mice treated ip twice daily for 5 days at a dose of 5.6 mg/kg at 24 hr followed (MCMV) virus inoculation; assay type: functional; settings: route intraperitoneal; summary of the method: as §2
Mus musculus [44] = assay: Compound was evaluated for 15 mice treated ip twice daily for 5 days at a dose of 16.7 mg/kg at 24 hr followed (MCMV) virus inoculation; assay type: functional; settings: route intraperitoneal; summary of the method: as §2

SMILES: OC[C@H]1O[C@@H](n2cc(Br)c3c(NO)ncnc32)[C@H](O)[C@@H]1O
- IC50 [1]: > 100 µM
- IC50 (Neoplastic cell line [2]): > 100 µM
- IC50 (Human betaherpesvirus 5): 3 µM
- IC50 (Human betaherpesvirus 5; Human betaherpesvirus 5): 5.6 µM
- Activity (L1210 [3]): 10%
- IC50 (L1210 [4]): 25 µM

SMILES: Cc1cn(COC(CO)CO)c2ncnc(N)c12
- IC50 [1]: > 100 µM
- IC50 (Human betaherpesvirus 5; Human betaherpesvirus 5): > 100 µM
- Activity (L1210 [3]): 73%
- IC50 (L1210 [4]): > 100 µM
- IC50 (Human alphaherpesvirus 1 [5]): > 100 µM

SMILES: Nc1nc2c(ncn2COC(CO)CO)c(=O)[nH]1 [GANCICLOVIR]
- Activity (Mus musculus [6]): 12
- Mortality (Mus musculus [7]): 47%
- Activity (Mus musculus [8]): 4
- Mortality (Mus musculus [9]): 53%
- IC50 (Neoplastic cell line [10]): > 100 µM
- MDD (Mus musculus [11]): 4.9
- Activity (Mus musculus [12]): 14
- MDD (Mus musculus [13]): 5.5
- Mortality (Mus musculus [14]): 33%
- Activity (Mus musculus [15]): 5
- Mortality (Mus musculus [16]): 80%
- MDD (Mus musculus [17]): 5.3
- MDD (Mus musculus [18]): 5.3
- MDD (Mus musculus [19]): 5.4
- MDD (Mus musculus [20]): 5.3
- Activity (Mus musculus [21]): 10
- Activity (Mus musculus [22]): 8
- IC90 (Human alphaherpesvirus 1 [23]): 1.2 µM
- MDD (Mus musculus [24]): 5.5
- Activity (Mus musculus [25]): 11
- Mortality (Mus musculus [26]): 80%
- Mortality (Mus musculus [27]): 47%
- MDD (Mus musculus [28]): 3.8
- Activity (Mus musculus [29]): 14
- Mortality (Mus musculus [30]): 73%
- Mortality (Mus musculus [31]): 93%
- MDD (Mus musculus [32]): 4.9
- Activity (Mus musculus [33]): 5
- IC50 (Human betaherpesvirus 5): 8.7 µM
- Mortality (Mus musculus [34]): 67%
- MDD (Mus musculus [35]): 5.4
- Activity (Mus musculus [36]): 12
- MDD (Mus musculus [37]): 4.6
- MDD (Mus musculus [38]): 4.2
- Mortality (Mus musculus [39]): 33%
- Mortality (Mus musculus [40]): 27%
- IC50 [41]: > 100 µM
- Mortality (Mus musculus [42]): 93%
- Activity (Mus musculus [43]): 7
- Activity (Mus musculus [44]): 7
- IC50 (Human alphaherpesvirus 1 [5]): 4.5 µM

SMILES: OCC(CO)OCn1ccc2cncnc21
- IC50 [1]: > 100 µM
- IC50 (Human betaherpesvirus 5; Human betaherpesvirus 5): > 100 µM
- Activity (L1210 [3]): 100%

Reference: ChEMBL document CHEMBL1124846, “Synthesis, antiproliferative, and antiviral activity of certain 4-substituted and 4,5-disubstituted 7-[(1,3-dihydroxy-2-propoxy)methyl]pyrrolo[2,3-d]pyrimidines” (J Med Chem, 1990)
